Source: PubChem
OX1R antag-1: antagonists of human orexin 1 receptor (OX1R). Orexin/Hypocretin receptor type 1 (Homo sapiens), O43613. OX1R-expressing cells, FRET antagonist read-out. inhibition, % at 6.6 µM. hit rate 1.8% among 330,000. AID 485270, 2010; in the data active = inhibition mostly above about 38%, no sharp cut-off; inactive = mostly below about 40%;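 note: 0% = agonist challenge alone and 100% = reference antagonist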
TAAR1 antagonist: human TAAR1 antagonists, primary screen, Fluo-8 calcium fluorescence, CHO RD-HGA16 cells; Trace amine-associated receptor 1 (Homo sapiens), Q96RJ0; antagonist; inhibition, % at 3 µM; hit rate 1.5% among 360,000; AID 624466, 2012;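 active = inhibition above a per-plate cutoff, the mean inhibition of test compounds on that plate plus 3 SD, cut at about 49% in these data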;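 note: 0% = DMSO plus EC80 beta-PEA response and 100% = DMSO alone without agonist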
Target sequence (Q96RJ0 whole entry, looked up): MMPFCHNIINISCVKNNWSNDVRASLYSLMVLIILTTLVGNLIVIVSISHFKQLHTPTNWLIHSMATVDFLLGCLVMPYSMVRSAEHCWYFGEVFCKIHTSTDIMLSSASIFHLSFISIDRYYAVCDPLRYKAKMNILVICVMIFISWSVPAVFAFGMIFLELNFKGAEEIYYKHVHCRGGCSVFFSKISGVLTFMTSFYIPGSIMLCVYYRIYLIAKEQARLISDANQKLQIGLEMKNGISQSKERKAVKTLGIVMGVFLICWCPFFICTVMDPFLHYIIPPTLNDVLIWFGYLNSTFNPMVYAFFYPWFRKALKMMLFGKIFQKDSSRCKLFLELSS
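test system = CHO RD-HGA16 cells bearing hTAAR1 | replication = singlicate | controls = DMSO-only wells and EC80 β-PEA-stimulated wells | reagent = EC80 β-phenethylamine stimulus | read-out basis = percent inhibition of PEA-evoked calcium signal, max/basal emission ratio | schedule = seeding 17-24 h prior, 75-min 37 °C, 30-min RT dye loading | signal = kinetic Fluo-8 calcium fluorescence measurement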
OX1R antag-2: OX1R (HCRTR1) antagonists, primary screen, fluorescence, CHO/OX1R cells, Fluo-8 calcium, orexin A. inhibition, % at 5 µM. AID 434989, 2010. hit rate 0.43% among 330,000. Fluo-8 calcium fluorescence. Orexin/Hypocretin receptor type 1 (Homo sapiens), O43613;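 active = inhibition above its plate's threshold, mean inhibition of all tested compounds on the plate plus 3 SD, cut at about 37% in these data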;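 note: 0% = orexin A challenge wells and 100% = SB-334867-A antagonist wells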
TAAR1 ag: human TAAR1 agonists, primary screen, Fluo-8 calcium fluorescence, CHO RD-HGA16 cells. vehicle wells 0%, saturating PEA agonist 100%. hit rate 0.99% among 360,000. activation, % at 3 µM. Trace amine-associated receptor 1 (Homo sapiens), Q96RJ0;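 active = activation above the mean activation of all test compounds in the run plus 3 SD, cut at about 38% in these data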
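test system = CHO RD-HGA16 cells carrying human TAAR1 plus Gα16 | schedule = 17-24 h seeding, 75 min 37 °C dye, 30 min RT | compound dosing = 3 µM single concentration | control set = DMSO and PEA EC100 | replicates = n 1 | signal = Fluo-8 fluorescence, 5 s baseline then 140 s kinetic read | measure = percent activation vs PEA EC100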
CHO parental Ca: ATP-evoked calcium signal inhibitors, parental CHO, primary screen, counter-screen for OX1R antagonist project, cell-based, fluorescence, Fluo-8 calcium dye; hit rate 0.63% among 330,000; inhibition, % at 5.6 µM; parental CHO-K1, ATP-induced calcium, Fluo-8 fluorescence;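 active = inhibition above that plate's mean sample inhibition plus 3 SD, cut at about 26% in these data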;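 note: 0% = ATP-challenged DMSO wells and 100% = DMSO wells without ATP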
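Assay system – parental CHO cells · Reagent – ATP stimulus · Detection – intracellular calcium via Fluo-8 no-wash fluorescent dye · Evaluation – percent inhibition of ATP-evoked calcium rise, normalized to controls · Controls – ATP wells versus no-ATP DMSO wells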
An asterisk follows results filed as active. An excerpt weighted towards active compounds, which were near 4% of everything screened.

Oc1ccc(-c2n[nH]c(C(F)(F)F)c2-c2ccccc2)c(O)c1 was read as OX1R antag-1 21, TAAR1 antagonist 32, OX1R antag-2 15, TAAR1 ag 7 and CHO parental Ca 57*.
For COc1cc2c(C(=O)N3CCOCC3)c(CSc3ccccc3)n(C)c2cc1Br the results were OX1R antag-1 56*, TAAR1 antagonist 18, OX1R antag-2 -9, TAAR1 ag 6 and CHO parental Ca -41.
CCCNc1cc(=S)nc(N)[nH]1 was read as OX1R antag-1 8, TAAR1 antagonist -3, OX1R antag-2 -2, TAAR1 ag 0 and CHO parental Ca -9.
COC(=O)/C(=C(/F)Sc1cc(C)c(O)c(C)c1)C(F)(F)F was read as OX1R antag-1 18, OX1R antag-2 13 and CHO parental Ca 33*.
`COc1ccc(N(CC(=O)N2CCc3ccccc3C2)S(=O)(=O)c2c(C)nn(C)c2C)cc1` gave OX1R antag-1 42*, TAAR1 antagonist 10, OX1R antag-2 -25, TAAR1 ag 4 and CHO parental Ca -18.
Screening CCN=C1SC(CC(=O)Nc2ccc3c(c2)OCO3)C(=O)N1CC (stereo not given) returned OX1R antag-1 17, TAAR1 antagonist 59*, OX1R antag-2 -5, TAAR1 ag 16 and CHO parental Ca -4.
Screening CC(NC(=O)COC(=O)c1ccccc1F)C1CC2CCC1C2 (stereo not given) returned OX1R antag-1 2, TAAR1 antagonist 13, OX1R antag-2 -17, TAAR1 ag 8 and CHO parental Ca -16.
Cc1ccc2nc(/C(C#N)=C\c3cc(O)ccc3[N+](=O)[O-])[nH]c2c1 was read as OX1R antag-1 14, TAAR1 antagonist 9, OX1R antag-2 -17, TAAR1 ag -1 and CHO parental Ca -13.
`Cc1ccc(C)c(OCCCN2CCc3ccccc3C2)c1` gave OX1R antag-1 10, TAAR1 antagonist -13, OX1R antag-2 -32, TAAR1 ag 39* and CHO parental Ca -30.
For COc1cccc(Nc2ncc(C#N)c(N)n2)c1 the results were OX1R antag-1 7, TAAR1 antagonist -23, OX1R antag-2 2, TAAR1 ag 2 and CHO parental Ca 1.
O=C(NCc1ccccc1)C(=O)NCC1OCCN1S(=O)(=O)c1ccc2c(c1)OCCO2 (stereo not given) was read as OX1R antag-1 23, TAAR1 antagonist -11, OX1R antag-2 -21, TAAR1 ag 1 and CHO parental Ca 2.
Screening CCCCN(C=O)c1c(CC)nc2c(OCC3CCCCC3)cccn12 returned TAAR1 antagonist -53 and TAAR1 ag 5.
For Nc1ccc(C(=O)O)c(O)c1 the results were OX1R antag-1 20, TAAR1 antagonist -15, OX1R antag-2 3, TAAR1 ag 1 and CHO parental Ca 2.
O=C(N/N=C/c1ccc([N+](=O)[O-])cc1)c1cccnc1 was read as OX1R antag-1 72*, TAAR1 antagonist 10, OX1R antag-2 -18, TAAR1 ag 5 and CHO parental Ca 2.
`COCCNC(=O)C(c1cccs1)N(CCc1ccccc1)C(=O)Cn1nnc2ccccc21` (stereo not given) gave OX1R antag-1 22, TAAR1 antagonist 5, OX1R antag-2 -43, TAAR1 ag 40* and CHO parental Ca -21.
For COc1ccc(Nc2nc(-c3cccnc3)cs2)c(OC)c1 the results were TAAR1 antagonist 2 and TAAR1 ag -2.
`O=C(N[C@H](C(=O)N1CCC[C@H]1C(=O)NC1CCCC1)C1CCCCC1)C1CC1` gave TAAR1 antagonist -3 and TAAR1 ag 2.
`COC(=O)c1ccc(NC(=O)Nc2ccccc2F)cc1` gave OX1R antag-1 17, TAAR1 antagonist -2, OX1R antag-2 -7, TAAR1 ag 32 and CHO parental Ca -12.
COc1ccc(/C=N\NC(=O)c2ccccc2)cc1COc1ccccc1 was read as OX1R antag-1 12, TAAR1 antagonist 32, OX1R antag-2 -19, TAAR1 ag 5 and CHO parental Ca -10.
Screening Cc1ccc(C2C(/C=C3/SC(=S)NC3=O)=C(c3cccs3)Oc3ccccc32)cc1 (stereo not given) returned OX1R antag-1 33, TAAR1 antagonist 56*, OX1R antag-2 -6, TAAR1 ag 1 and CHO parental Ca 8.
Screening COc1ccc(-c2noc(=O)n2CC(=O)N2CCC(Cc3ccccc3)CC2)cc1 returned OX1R antag-1 14, TAAR1 antagonist 8, OX1R antag-2 -18, TAAR1 ag 10 and CHO parental Ca 1.
For COC(=O)c1cnc(Nc2nc(C(N)Cc3ccc(OC)cc3)cs2)nc1C(F)(F)F (stereo not given) the results were TAAR1 antagonist 16 and TAAR1 ag 45*.
Screening NC(=O)C1CCN(C(=O)COc2ccc(Nc3ccccc3)cc2)CC1 returned OX1R antag-1 52*, TAAR1 antagonist -21, OX1R antag-2 2, TAAR1 ag 1 and CHO parental Ca 3.
For Cc1ccc(S(=O)(=O)CCC(=O)NCCN2C(=O)S/C(=C\c3ccccc3)C2=O)cc1 the results were OX1R antag-1 37, TAAR1 antagonist 55*, OX1R antag-2 -10, TAAR1 ag 16 and CHO parental Ca -23.
CC1CN(c2ccc(NC(=S)NNCCC#N)cc2)CC(C)O1 (stereo not given) was read as OX1R antag-1 13, TAAR1 antagonist 7, OX1R antag-2 -14, TAAR1 ag 2 and CHO parental Ca -23.
`O=c1c(OCc2ccccc2)cccn1Cc1ccccc1` gave TAAR1 antagonist -7 and TAAR1 ag 1.
Screening CCN(CC)c1ccc(C(=C2C=CC(=[N+](CC)CC)C=C2)c2ccccc2)cc1 returned TAAR1 antagonist 105* and TAAR1 ag 29.
Screening CC(C)C(c1nnnn1Cc1ccccc1)N1CCN(Cc2ccc3c(c2)OCO3)CC1 (stereo not given) returned OX1R antag-1 16, TAAR1 antagonist 4, OX1R antag-2 -42, TAAR1 ag 1 and CHO parental Ca -28.
Cc1nnc(-c2ccccc2)c[n+]1[O-] was read as OX1R antag-1 56*, TAAR1 antagonist 6, OX1R antag-2 -2, TAAR1 ag -2 and CHO parental Ca 3.
O=C(COC(=O)/C=C/c1ccco1)NCCc1ccccc1 was read as OX1R antag-1 8, TAAR1 antagonist 47, OX1R antag-2 -6, TAAR1 ag 39* and CHO parental Ca 11.
For O=C(Nc1c(F)c(F)c(F)c(F)c1F)OC[C@@H]1CSCCS(=O)(=O)N1 the results were TAAR1 antagonist -4 and TAAR1 ag 3.
NC(=O)c1cccc(Nc2nc(C(N)Cc3ccc(C(F)(F)F)cc3)cs2)n1 (stereo not given) was read as TAAR1 antagonist -17 and TAAR1 ag 12.
